Reference: ChEMBL document CHEMBL2177067 (J Med Chem, 2012)
≈ marks a conversion by molar mass, not a printed value.

Key:
[1] = Selectivity index, ratio of CC50 for human HeLa cells to MIC for Staphylococcus aureus ATCC 25923; format: functional
Outline: (§1)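 Selectivity index is HeLa CC50 (MTS assay) divided by the bacterial MIC.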

HeLa = assay: Cytotoxicity against human HeLa cells by MTS assay; format: cell-based
[2] = Selectivity index, ratio of CC50 for human HeLa cells to MIC for Bacillus anthracis; format: functional; outline: as §1
Staphylococcus aureus [3] = assay: Antibacterial activity against Staphylococcus aureus ATCC 25923 by broth microdilution method in presence of reserpine; format: functional
Staphylococcus aureus [4] = assay: Antibacterial activity against Staphylococcus aureus ATCC 25923 by broth microdilution method; format: functional
Bacillus anthracis [5] = assay: Antibacterial activity against Bacillus anthracis by broth microdilution method; format: functional
[6] = Inhibition of Staphylococcus aureus ATCC 25923 replicative DnaB helicase-mediated ATP-dependent dissociation of Hel-5'FAM:Hel-3'BHQ by FRET assay
Outline: (§2)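 Unwinding was read by FRET as helicase-driven, ATP-dependent dissociation of annealed Hel-5′FAM and Hel-3′BHQ oligonucleotides, one fluorescent and the other quencher-labelled. The replicative helicases were prepared as described earlier.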

Replicative DNA helicase = biological target: T1, Replicative DNA helicase (Bacillus anthracis, UniProt A0A6L8Q2B7); assay: Inhibition of Bacillus anthracis Sterne 34F2 replicative DNA helicase-mediated ATP-dependent dissociation of Hel-5'FAM:Hel-3'BHQ by FRET assay; design: species or system Bacillus anthracis str. Sterne; outline: as §2
T1 sequence (A0A6L8Q2B7 whole entry): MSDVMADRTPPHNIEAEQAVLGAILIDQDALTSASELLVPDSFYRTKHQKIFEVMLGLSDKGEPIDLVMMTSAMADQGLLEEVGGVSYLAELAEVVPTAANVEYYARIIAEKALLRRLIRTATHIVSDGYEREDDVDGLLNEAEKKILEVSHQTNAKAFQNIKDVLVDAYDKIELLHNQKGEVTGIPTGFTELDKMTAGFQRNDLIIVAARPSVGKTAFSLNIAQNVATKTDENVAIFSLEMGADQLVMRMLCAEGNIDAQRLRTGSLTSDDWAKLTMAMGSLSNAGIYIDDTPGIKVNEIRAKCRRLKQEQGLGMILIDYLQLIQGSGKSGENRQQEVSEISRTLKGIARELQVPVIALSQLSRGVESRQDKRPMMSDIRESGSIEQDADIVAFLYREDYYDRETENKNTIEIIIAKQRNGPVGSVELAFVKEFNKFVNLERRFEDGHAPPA

Staphylococcus aureus [7] = assay: Antibacterial activity against methicillin-resistant Staphylococcus aureus 1094; format: functional
Staphylococcus aureus [8] = assay: Antibacterial activity against methicillin-resistant Staphylococcus aureus 1234558336; format: functional
Staphylococcus aureus [9] = assay: Antibacterial activity against methicillin-resistant Staphylococcus aureus 1234549404; format: functional
Staphylococcus aureus [10] = assay: Antibacterial activity against methicillin-resistant Staphylococcus aureus 1234547263; format: functional
Staphylococcus aureus [11] = assay: Antibacterial activity against methicillin-resistant Staphylococcus aureus 1234544081; format: functional
Staphylococcus aureus [12] = assay: Antibacterial activity against methicillin-resistant Staphylococcus aureus 1234522733; format: functional
Staphylococcus aureus [13] = assay: Antibacterial activity against methicillin-resistant Staphylococcus aureus 1234543349; format: functional
Staphylococcus aureus [14] = assay: Antibacterial activity against Staphylococcus aureus ATCC 25923; format: functional
Enterococcus faecium [15] = assay: Antibacterial activity against vancomycin-resistant Enterococcus faecium 1644; format: functional
Enterococcus faecium [16] = assay: Antibacterial activity against vancomycin-resistant Enterococcus faecium B42762; format: functional
Enterococcus faecium [17] = assay: Antibacterial activity against Enterococcus faecium ATCC 19434; format: functional
Enterococcus faecalis [18] = assay: Antibacterial activity against vancomycin-resistant Enterococcus faecalis F118; format: functional
Enterococcus faecalis [19] = assay: Antibacterial activity against vancomycin-resistant Enterococcus faecalis 700802; format: functional
Enterococcus faecalis [20] = assay: Antibacterial activity against vancomycin-resistant Enterococcus faecalis 51299; format: functional
Enterococcus faecalis [21] = assay: Antibacterial activity against vancomycin-resistant Enterococcus faecalis ATCC 51575; format: functional
Enterococcus faecalis [22] = assay: Antibacterial activity against Enterococcus faecalis ATCC 29212; format: functional
Bacillus licheniformis = assay: Antibacterial activity against Bacillus licheniformis ATCC 14580; format: functional
Bacillus anthracis [23] = assay: Antibacterial activity against Bacillus anthracis Sterne; format: functional
Bacillus thuringiensis = assay: Antibacterial activity against Bacillus thuringiensis ATCC 10792; format: functional
Bacillus subtilis = assay: Antibacterial activity against Bacillus subtilis BD54; format: functional
Staphylococcus aureus [24] = assay: Inhibition of Staphylococcus aureus ATCC 25923 single-strand DNA stimulated ATPase activity of replicative DnaB helicase at 50 uM by FRET assay

Cc1c(CCCC(=O)O)c(=O)oc2c(C)c(OCc3ccc(-c4ccccc4)cc3)ccc12
Selectivity Index [1]: <0.8 | CC50 (HeLa): 31 µM | Selectivity Index [2]: 25 | MIC (Staphylococcus aureus [3]): > 100 µM | MIC (Staphylococcus aureus [4]): > 100 µM | MIC (Bacillus anthracis [5]): 1.25 µM (≈ 0.553 µg/mL) | IC50 [6]: 2.2 µM | IC50 (Replicative DNA helicase): 2 µM

CNC(=O)CCc1c(C)c2ccc(OCc3ccc(-c4ccc(Cl)cc4)cc3)c(C)c2oc1=O
Selectivity Index [1]: 0.91 | CC50 (HeLa): 90.7 µM | Selectivity Index [2]: 0.91 | MIC (Staphylococcus aureus [4]): > 100 µM | MIC (Bacillus anthracis [5]): > 100 µM | IC50 [6]: 38 µM | IC50 (Replicative DNA helicase): > 100 µM

Cc1c(CCC(=O)O)c(=O)oc2c(C)c(OCc3c4ccccc4cc4ccccc34)ccc12
Selectivity Index [1]: 0.4 | CC50 (HeLa): 8.3 µM | Selectivity Index [2]: 3.3 | MIC (Staphylococcus aureus [3]): 50 µM | MIC (Staphylococcus aureus [4]): 20 µM (≈ 9.05 µg/mL) | MIC (Bacillus anthracis [5]): 2.5 µM (≈ 1.13 µg/mL) | IC50 [6]: 8.3 µM | IC50 (Replicative DNA helicase): 7.2 µM

Cc1c(CCC(=O)O)c(=O)oc2c(C)c(OCc3ccc4ccccc4c3)ccc12
Selectivity Index [1]: <1 | CC50 (HeLa): 38 µM | Selectivity Index [2]: 7.6 | MIC (Staphylococcus aureus [3]): > 100 µM | MIC (Staphylococcus aureus [4]): > 100 µM | MIC (Bacillus anthracis [5]): 5 µM (≈ 2.01 µg/mL) | IC50 [6]: 8 µM | IC50 (Replicative DNA helicase): 9 µM

Cc1c(CCC(=O)O)c(=O)oc2c(C)c(OCc3ccccc3)ccc12
IC50 [6]: 60 µM | IC50 (Replicative DNA helicase): 85 µM

Cc1c(CCC(=O)O)c(=O)oc2c(C)c(OCc3ccc4ccc(Cl)cc4n3)ccc12
IC50 [6]: 50 µM | IC50 (Replicative DNA helicase): 56 µM

Cc1c(CCC(=O)O)c(=O)oc2c(C)c(OCc3ccc(-c4ccc(Cl)cc4)cc3)ccc12
MIC (Staphylococcus aureus [7]): 2.1 µg/mL (≈ 4.54 µM) | MIC (Staphylococcus aureus [8]): 1.04 µg/mL (≈ 2.25 µM) | MIC (Staphylococcus aureus [9]): 0.52 µg/mL (≈ 1.12 µM) | MIC (Staphylococcus aureus [10]): 0.65 µg/mL (≈ 1.4 µM) | MIC (Staphylococcus aureus [11]): 0.65 µg/mL (≈ 1.4 µM) | MIC (Staphylococcus aureus [12]): 0.78 µg/mL (≈ 1.68 µM) | MIC (Staphylococcus aureus [13]): 1.56 µg/mL (≈ 3.37 µM) | MIC (Staphylococcus aureus [14]): 0.78 µg/mL (≈ 1.68 µM) | MIC (Enterococcus faecium [15]): 10.4 µg/mL (≈ 22.5 µM) | MIC (Enterococcus faecium [16]): 9.4 µg/mL (≈ 20.3 µM) | MIC (Enterococcus faecium [17]): 12.5 µg/mL (≈ 27 µM) | MIC (Enterococcus faecalis [18]): 3.6 µg/mL (≈ 7.78 µM) | MIC (Enterococcus faecalis [19]): 16.7 µg/mL (≈ 36.1 µM) | MIC (Enterococcus faecalis [20]): 4.2 µg/mL (≈ 9.07 µM) | MIC (Enterococcus faecalis [21]): 25 µg/mL (≈ 54 µM) | MIC (Enterococcus faecalis [22]): 6.3 µg/mL (≈ 13.6 µM) | MIC (Bacillus licheniformis): 0.098 µg/mL (≈ 0.212 µM) | MIC (Bacillus anthracis [23]): 0.17 µg/mL (≈ 0.367 µM) | MIC (Bacillus thuringiensis): 0.52 µg/mL (≈ 1.12 µM) | MIC (Bacillus subtilis): 3.1 µg/mL (≈ 6.7 µM) | inhibition (Staphylococcus aureus [24]): 8% | CC50 (HeLa): 25 µM | MIC (Staphylococcus aureus [4]): 1.25 µM (≈ 0.579 µg/mL) | MIC (Bacillus anthracis [5]): 0.625 µM (≈ 0.289 µg/mL) | IC50 [6]: 1 µM | IC50 (Replicative DNA helicase): 1.5 µM

Cc1c(CCC(=O)O)c(=O)oc2cc(OCc3ccc4ccc(Cl)cc4n3)ccc12
IC50 [6]: 70 µM | IC50 (Replicative DNA helicase): > 100 µM

CCc1c(OCc2ccc(-c3ccccc3)cc2)ccc2c(C)c(CCCC(=O)O)c(=O)oc12
Selectivity Index [1]: 3.1 | CC50 (HeLa): 15.4 µM | Selectivity Index [2]: 6.2 | MIC (Staphylococcus aureus [3]): > 100 µM | MIC (Staphylococcus aureus [4]): > 100 µM | MIC (Bacillus anthracis [5]): 2.5 µM (≈ 1.14 µg/mL) | IC50 [6]: 1.8 µM | IC50 (Replicative DNA helicase): 5 µM

Cc1c(CCC(=O)O)c(=O)oc2c(C)c(OCc3cccc4ccccc34)ccc12
Selectivity Index [1]: <0.06 | Selectivity Index [2]: 0.09 | MIC (Staphylococcus aureus [4]): > 100 µM | MIC (Bacillus anthracis [5]): 65 µM (≈ 26.2 µg/mL)

Cc1c(CC(=O)O)c(=O)oc2c(C)c(OCc3ccc(-c4ccccc4)cc3)ccc12
Selectivity Index [1]: 14 | CC50 (HeLa): 115 µM | Selectivity Index [2]: 46 | MIC (Staphylococcus aureus [3]): 12.5 µM | MIC (Staphylococcus aureus [4]): 8.2 µM (≈ 3.4 µg/mL) | MIC (Bacillus anthracis [5]): 2.5 µM (≈ 1.04 µg/mL) | IC50 [6]: 8.6 µM | IC50 (Replicative DNA helicase): 9 µM

Cc1c(CCC(=O)O)c(=O)oc2cc(OCc3cccc(-c4ccccc4)c3)ccc12
Selectivity Index [1]: 1 | CC50 (HeLa): 10.1 µM | Selectivity Index [2]: 4 | MIC (Staphylococcus aureus [4]): 10 µM (≈ 4.14 µg/mL) | MIC (Bacillus anthracis [5]): 2.5 µM (≈ 1.04 µg/mL) | IC50 (Replicative DNA helicase): 15 µM

Cc1c(CCC(=O)O)c(=O)oc2cc(OCc3ccccc3-c3ccccc3)ccc12
Selectivity Index [1]: 0.6 | CC50 (HeLa): 7.8 µM | Selectivity Index [2]: 1.6 | MIC (Staphylococcus aureus [4]): 12.5 µM (≈ 5.18 µg/mL) | MIC (Bacillus anthracis [5]): 5 µM (≈ 2.07 µg/mL) | IC50 [6]: 12 µM | IC50 (Replicative DNA helicase): 19 µM

Cc1c(CCC(=O)O)c(=O)oc2c(C)c(OCc3ccc(-c4ccc(Cl)c(Cl)c4)cc3)ccc12
Selectivity Index [1]: 6.4 | CC50 (HeLa): 19.2 µM | Selectivity Index [2]: 6.4 | MIC (Staphylococcus aureus [3]): 6.3 µM | MIC (Staphylococcus aureus [4]): 3 µM (≈ 1.49 µg/mL) | MIC (Bacillus anthracis [5]): 3 µM (≈ 1.49 µg/mL) | IC50 [6]: 2.4 µM | IC50 (Replicative DNA helicase): 3 µM

Cc1c(CCC(=O)O)c(=O)oc2c(C)c(OCc3cccc(-c4ccccc4)c3)ccc12
Selectivity Index [1]: 0.3 | CC50 (HeLa): 5.6 µM | Selectivity Index [2]: 9 | MIC (Staphylococcus aureus [4]): 20 µM (≈ 8.57 µg/mL) | MIC (Bacillus anthracis [5]): 0.625 µM (≈ 0.268 µg/mL) | IC50 [6]: 6 µM | IC50 (Replicative DNA helicase): 7.5 µM
